ChEMBL document CHEMBL1154814, “Synthesis and antimicrobial activities of 3-O-alkyl analogues of (+)-catechin: improvement of stability and proposed action mechanism” (Eur J Med Chem, 2010)
In brackets after ≈: the same amount, converted by molar mass.

Legend:
[1] = tested on: Proteus mirabilis; assay: Antibacterial activity against Proteus mirabilis ATCC 27853 after 24 hrs by NCCLS method; format: functional
In short: (§1)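 Agar dilution on Mueller Hinton agar. Overnight cultures on soybean casein digest agar at 37 °C were adjusted to 0.5 McFarland, then diluted 10-fold to 1.2 × 10^7 CFU/mL. 10 µL of each culture was spotted, incubated at 35 °C for 24 h. MIC taken as the lowest concentration preventing growth. Triplicates.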

[2] = tested on: Escherichia coli; assay: Antibacterial activity against Escherichia coli ATCC 10536 after 24 hrs by NCCLS method; format: functional; settings: ATCC 10536, 24 h; in short: as §1
[3] = tested on: Enterococcus faecalis; assay: Antibacterial activity against Enterococcus faecalis ATCC 29212 after 24 hrs by NCCLS method; format: functional; settings: ATCC 29212, 24 h; in short: as §1
[4] = tested on: Bacillus subtilis; assay: Antibacterial activity against Bacillus subtilis ATCC 6633 after 24 hrs by NCCLS method; format: functional; settings: ATCC 6633, 24 h; in short: as §1
[5] = tested on: Candida albicans; assay: Antifungal activity against Candida albicans ATCC 10231 after 24 to 72 hrs by NCCLS method; format: functional
In short: (§2)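 Yeasts were grown overnight on Sabouraud dextrose agar at 35 °C and adjusted in saline to 0.5 McFarland (1.0–5.0 × 10^6 cells/mL). This stock was diluted 1:100 then 1:20 to 5.0 × 10^2–2.5 × 10^3 cells/mL. Tubes were incubated at 35 °C for 48 h in ambient air. MIC taken as the lowest concentration preventing growth. Triplicates.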

[6] = tested on: Escherichia coli; assay: Antibacterial activity against Escherichia coli ATCC 25922 after 24 hrs by NCCLS method; format: functional; settings: ATCC 25922, 24 h; in short: as §1
[7] = tested on: Candida tropicalis; assay: Antifungal activity against Candida tropicalis IFO 10241 after 24 to 72 hrs by NCCLS method; format: functional; in short: as §2
[8] = tested on: Micrococcus luteus; assay: Antibacterial activity against Micrococcus luteus ATCC 10240 after 24 hrs by NCCLS method; format: functional; settings: ATCC 10240, 24 h; in short: as §1
[9] = tested on: Pichia kudriavzevii; assay: Antifungal activity against Candida krusei IFO 1664 after 24 to 72 hrs by NCCLS method; format: functional; in short: as §2
[10] = tested on: Staphylococcus aureus; assay: Antibacterial activity against Staphylococcus aureus ATCC 25923 after 24 hrs by NCCLS method; format: functional; settings: ATCC 25923, 24 h; in short: as §1
[11] = tested on: Klebsiella pneumoniae; assay: Antibacterial activity against Klebsiella pneumoniae ATCC 10031 after 24 hrs by NCCLS method; format: functional; settings: ATCC 10031, 24 h; in short: as §1
[12] = tested on: Staphylococcus epidermidis; assay: Antibacterial activity against Staphylococcus epidermidis ATCC 0155 after 24 hrs by NCCLS method; format: functional; settings: ATCC 0155, 24 h; in short: as §1
[13] = tested on: Clavispora lusitaniae; assay: Antifungal activity against Candida lusitaniae ATCC 42720 after 24 to 72 hrs by NCCLS method; format: functional; in short: as §2
[14] = Drug uptake assessed as incorporation into egg phosphatidylcholine liposome by HPLC; format: ADME; settings: artificial membrane
In short: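 Egg PC liposomes were diluted 10-fold in PBS, untrapped glucose was removed by centrifugation, and lipid was adjusted to 1 mg/mL. Compound in ethanol was added to final 50 µM with 10% ethanol. Percent incorporated into bilayers was derived from HPLC peak integration of compound left in solution.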

[15] = Chemical stability in PBS buffer at pH 7.4 assessed as compound remaining after 16 hrs by HPLC; format: physicochemical; settings: read-out: Stability
In short: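 Compound at 200 µM in 1% DMSO / 50 mM PBS, pH 7.4, incubated at 37 °C without cells; pH was checked before and after. Samples went onto a C-18 HPLC column (35/65 CH3CN/H2O, 1 mL/min, column at 37 °C). Percent remaining was taken from peak integration against an internal standard at 254 nm.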

SMILES | MIC [1] | MIC [2] | MIC [3] | MIC [4] | MIC [5] | MIC [6] | MIC [7] | MIC [8] | MIC [9] | MIC [10] | MIC [11] | MIC [12] | MIC [13] | Drug uptake [14] | remaining at 16 h [15]
Oc1cc(O)c2c(c1)O[C@H](c1ccc(O)c(O)c1)[C@@H](O)C2 [CIANIDANOL] | > 128 µg/mL | > 128 µg/mL | > 128 µg/mL | > 128 µg/mL | > 128 µg/mL | > 128 µg/mL | > 128 µg/mL | > 128 µg/mL | > 128 µg/mL | > 128 µg/mL | > 128 µg/mL | > 128 µg/mL | > 128 µg/mL | – | –
CCCCCCCCCCO[C@H]1Cc2c(O)cc(O)cc2O[C@@H]1c1ccc(O)c(O)c1 | – | – | – | – | – | – | – | – | – | – | – | – | – | 100% | > 90%
CCC(C)n1ncn(-c2ccc(N3CCN(c4ccc(OCC5COC(Cn6cncn6)(c6ccc(Cl)cc6Cl)O5)cc4)CC3)cc2)c1=O (configuration not stated) [ITRACONAZOLE] | – | – | – | – | 0.06 µg/mL (≈ 0.085 µM) | – | 0.06 µg/mL (≈ 0.085 µM) | – | 0.25 µg/mL (≈ 0.354 µM) | – | – | – | 0.125 µg/mL (≈ 0.177 µM) | – | –
Oc1cc(O)c2c(c1)O[C@H](c1ccc(O)c(O)c1)[C@H](O)C2 [(-)-EPICATECHIN] | > 128 µg/mL | > 128 µg/mL | > 128 µg/mL | > 128 µg/mL | > 128 µg/mL | > 128 µg/mL | > 128 µg/mL | > 128 µg/mL | > 128 µg/mL | > 128 µg/mL | > 128 µg/mL | > 128 µg/mL | > 128 µg/mL | – | –
CCCCCCCCCCCCCCCCO[C@H]1Cc2c(O)cc(O)cc2O[C@@H]1c1ccc(O)c(O)c1 | – | – | – | – | – | – | – | – | – | – | – | – | – | 100% | –
CCCCCCCCCC(=O)O[C@H]1Cc2c(O)cc(O)cc2O[C@@H]1c1ccc(O)c(O)c1 | – | – | – | – | – | – | – | – | – | – | – | – | – | – | 75%
O=C(O[C@@H]1Cc2c(O)cc(O)cc2O[C@@H]1c1cc(O)c(O)c(O)c1)c1cc(O)c(O)c(O)c1 [EPIGALOCATECHIN GALLATE] | > 128 µg/mL | > 128 µg/mL | > 128 µg/mL | > 128 µg/mL | > 128 µg/mL | > 128 µg/mL | > 128 µg/mL | 32 µg/mL (≈ 69.8 µM) | > 128 µg/mL | > 128 µg/mL | > 128 µg/mL | 128 µg/mL (≈ 279 µM) | > 128 µg/mL | Not Active | 15%
CCCCCCO[C@H]1Cc2c(O)cc(O)cc2O[C@@H]1c1ccc(O)c(O)c1 | – | – | – | – | – | – | – | – | – | – | – | – | – | 100% | –
O=C(O)c1cn(C2CC2)c2cc(N3CCNCC3)c(F)cc2c1=O [CIPROFLOXACIN] | 0.125 µg/mL (≈ 0.377 µM) | – | 0.5 µg/mL (≈ 1.51 µM) | < 0.06 µg/mL | – | – | – | < 0.06 µg/mL | – | 0.25 µg/mL (≈ 0.754 µM) | < 0.06 µg/mL | 0.25 µg/mL (≈ 0.754 µM) | – | – | –
COc1cc(CO[C@H]2Cc3c(O)cc(O)cc3O[C@@H]2c2ccc(O)c(O)c2)cc(OC)c1OC | – | 64 µg/mL (≈ 136 µM) | 64 µg/mL (≈ 136 µM) | 32 µg/mL (≈ 68 µM) | 64 µg/mL (≈ 136 µM) | > 128 µg/mL | 128 µg/mL (≈ 272 µM) | 16 µg/mL (≈ 34 µM) | 128 µg/mL (≈ 272 µM) | 32 µg/mL (≈ 68 µM) | 128 µg/mL (≈ 272 µM) | 32 µg/mL (≈ 68 µM) | 64 µg/mL (≈ 136 µM) | – | –
NC[C@H]1O[C@H](O[C@H]2[C@H](O)[C@@H](O[C@H]3O[C@H](CO)[C@@H](O)[C@H](N)[C@H]3O)[C@H](N)C[C@@H]2N)[C@H](O)[C@@H](O)[C@@H]1O.O=S(=O)(O)O [KANAMYCIN SULFATE] | 32 µg/mL | 8 µg/mL | 32 µg/mL | 2 µg/mL | – | 8 µg/mL | – | 8 µg/mL | – | 16 µg/mL | 64 µg/mL | 4 µg/mL | – | – | –
CCCCCCCCCCCCCCO[C@H]1Cc2c(O)cc(O)cc2O[C@@H]1c1ccc(O)c(O)c1 | – | – | – | – | – | – | – | – | – | – | – | – | – | 100% | –
C[C@@H]1[C@H](O)[C@@H](C)/C=C/C=C/C=C/C=C/C=C/C=C/C=C/[C@H](O[C@@H]2O[C@H](C)[C@@H](O)[C@H](N)[C@@H]2O)C[C@@H]2O[C@](O)(C[C@@H](O)C[C@@H](O)[C@H](O)CC[C@@H](O)C[C@@H](O)CC(=O)O[C@H]1C)C[C@H](O)[C@H]2C(=O)O [AMPHOTERICIN B] | – | – | – | – | 0.25 µg/mL (≈ 0.271 µM) | – | 0.5 µg/mL (≈ 0.541 µM) | – | 0.5 µg/mL (≈ 0.541 µM) | – | – | – | 0.5 µg/mL (≈ 0.541 µM) | – | –
CCCO[C@H]1Cc2c(O)cc(O)cc2O[C@@H]1c1ccc(O)c(O)c1 | > 128 µg/mL | > 128 µg/mL | 64 µg/mL (≈ 193 µM) | 128 µg/mL (≈ 385 µM) | > 128 µg/mL | > 128 µg/mL | > 128 µg/mL | 32 µg/mL (≈ 96.3 µM) | > 128 µg/mL | 64 µg/mL (≈ 193 µM) | > 128 µg/mL | 64 µg/mL (≈ 193 µM) | > 128 µg/mL | – | –
Oc1cc(O)c2c(c1)O[C@H](c1ccc(O)c(O)c1)[C@@H](OCc1ccccc1)C2 | 128 µg/mL (≈ 336 µM) | > 128 µg/mL | 32 µg/mL (≈ 84.1 µM) | 64 µg/mL (≈ 168 µM) | > 128 µg/mL | > 128 µg/mL | > 128 µg/mL | 32 µg/mL (≈ 84.1 µM) | > 128 µg/mL | 64 µg/mL (≈ 168 µM) | 128 µg/mL (≈ 336 µM) | 64 µg/mL (≈ 168 µM) | > 128 µg/mL | – | –
CCCCCCCCO[C@H]1Cc2c(O)cc(O)cc2O[C@@H]1c1ccc(O)c(O)c1 | – | – | – | – | – | – | – | – | – | – | – | – | – | 100% | –
Oc1cc(O)c2c(c1)O[C@H](c1cc(O)c(O)c(O)c1)[C@H](O)C2 [EPIGALLOCATECHIN] | > 128 µg/mL | > 128 µg/mL | > 128 µg/mL | > 128 µg/mL | > 128 µg/mL | > 128 µg/mL | > 128 µg/mL | > 128 µg/mL | > 128 µg/mL | > 128 µg/mL | > 128 µg/mL | > 128 µg/mL | > 128 µg/mL | – | –
O=C(O[C@@H]1Cc2c(O)cc(O)cc2O[C@@H]1c1ccc(O)c(O)c1)c1cc(O)c(O)c(O)c1 [EPICATECHIN GALLATE] | > 128 µg/mL | > 128 µg/mL | > 128 µg/mL | > 128 µg/mL | > 128 µg/mL | > 128 µg/mL | > 128 µg/mL | > 128 µg/mL | > 128 µg/mL | > 128 µg/mL | > 128 µg/mL | > 128 µg/mL | > 128 µg/mL | – | –
CCCCCCCCCCCCO[C@H]1Cc2c(O)cc(O)cc2O[C@@H]1c1ccc(O)c(O)c1 | – | – | – | – | – | – | – | – | – | – | – | – | – | 100% | –
